Experimental findings from PMC11682233 (Scientific Reports, 2024) are described below.

One assay deals with NPC cells. The experiment in a line: Preliminary NPC cytotoxicity screening. The class given is cell-based. As to conditions: MTT, 48 h. The essentials: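 3,000 NPC cells per well, plated 24 h, then given fresh medium with test compound at 0.1, 1, 10 or 100 µM for 48 h; cisplatin served as positive control. MTT at 0.5 mg/mL final in RPMI for 3 h at 37 °C. Formazan dissolved in DMSO, absorbance read at 540 nm. Run in triplicate; t-test, p < 0.05 significant.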

A further assay deals with SUNE5-8F. The experiment in a line: Clonogenic. The class given is cell-based.
The target of assay [1] is T1, FZD10 recombinant proteoliposome (Homo sapiens, UniProt Q9ULW2).
T1 sequence (Q9ULW2 21-581): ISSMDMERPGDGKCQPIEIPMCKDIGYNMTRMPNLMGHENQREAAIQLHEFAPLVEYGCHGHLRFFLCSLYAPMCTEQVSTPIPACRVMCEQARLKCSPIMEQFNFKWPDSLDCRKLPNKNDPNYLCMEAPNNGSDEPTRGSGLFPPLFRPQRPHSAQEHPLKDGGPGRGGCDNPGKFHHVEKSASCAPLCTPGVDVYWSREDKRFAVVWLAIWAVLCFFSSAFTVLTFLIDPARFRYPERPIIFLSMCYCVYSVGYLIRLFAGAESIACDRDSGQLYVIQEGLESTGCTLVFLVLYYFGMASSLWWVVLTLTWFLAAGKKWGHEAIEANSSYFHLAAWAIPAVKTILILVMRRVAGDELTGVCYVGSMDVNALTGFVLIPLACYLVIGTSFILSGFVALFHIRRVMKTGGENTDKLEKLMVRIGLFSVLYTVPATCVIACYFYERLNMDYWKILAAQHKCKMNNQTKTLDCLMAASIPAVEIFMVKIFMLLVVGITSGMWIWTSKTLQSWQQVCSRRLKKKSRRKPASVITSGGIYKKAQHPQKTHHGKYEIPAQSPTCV
The experiment in a line: STD-NMR. The class given is binding. As to conditions: 230 nM protein, 0.3–1.5 µM ligand, D2O, 298 K. The essentials:
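STD-NMR at 600 MHz on a cryoprobe-equipped spectrometer, with the residual D2O peak (δH 4.70) as chemical shift reference. 1H spectral width 9600 Hz, 30° pulse angle, 2.5 s recycle delay, 8 scans.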

Assay [2] has as its system phosphorylated LRP6. The experiment in a line: Western immunoblotting of Wnt signaling proteins in SUNE5-8F cells. Format: cell-based. As to conditions: IC25 and IC50 doses, 48 h. The essentials: (§1)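 Lysates spun at 12,000 × g, 10 min, 4 °C; Bradford assay. 10% SDS-PAGE, nitrocellulose transfer, 5% BSA block 1 h, primary antibody overnight at 4 °C, HRP secondary 1 h at room temperature, ECL detection. Band densities normalised to β-actin, expressed relative to untreated control.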

The next assay concerns SUNE6-10B. Description: Clonogenic. The class given is cell-based.
Assay [3] concerns non-phosphorylated β-catenin. The experiment in a line: Western immunoblotting of Wnt signaling proteins in SUNE5-8F cells. The class given is cell-based. The conditions noted are these: IC25 and IC50 doses, 48 h. In a few lines:
as §1
(In general: In western blotting, separated proteins are transferred to a membrane and probed.)

Assay [4] relates to non-phosphorylated β-catenin. Description: Western immunoblotting of Wnt signaling proteins in SUNE6-10B cells. The class given is cell-based. As to conditions: IC50 dose, 48 h. In a few lines:
as §1

Assay [5] has as its system phosphorylated LRP6. The description is as above. The conditions noted are these: IC50 dose, 48 h. Format: cell-based. In a few lines: as §1
Setting [6] is: IC25 dose (rilpivirine 2 µM, doxazosin 7 µM, nicergoline 20 µM).
[7] abbreviates: IC50 dose (rilpivirine 4 µM, doxazosin 14 µM, nicergoline 40 µM).
The mark [8] stands for this setting: IC25 dose (doxazosin 7 µM, nicergoline 20 µM).

Consider `COc1cc2nc(N3CCN(C(=O)C4COc5ccccc5O4)CC3)nc(N)c2cc1OC` (centres unmarked) [Doxazosin], for which the “50% inhibition cutoff at 100 µM” value in the assay with NPC cells was “met the 50% inhibition cutoff at 100 µM”. The colony formation entry in the assay on SUNE5-8F (setting [6]), in the assay on SUNE5-8F (setting [7]), with SUNE6-10B (setting [8]) and with SUNE6-10B (setting [7]) was “suppressed the colony formation” in each case. Also, the “STD signals (binding to FZD10)” value in assay [1] is “STD signals for H5 and H6”. The “expression of phosphorylated LRP6” value with phosphorylated LRP6 [2] is given as “decreased”. In addition, the “expression of active β-catenin (non-phosphorylated β-catenin)” value in assay [3] was “decreased”.
In the case of `CO[C@]12C[C@@H](COC(=O)c3cncc(Br)c3)CN(C)[C@@H]1Cc1cn(C)c3cccc2c13` [Nicergoline], the “50% inhibition cutoff at 100 µM” value in the assay with NPC cells is “met the 50% inhibition cutoff at 100 µM”. Besides, the colony formation result with SUNE5-8F (setting [6]), with SUNE5-8F (setting [7]), in the assay with SUNE6-10B (setting [8]) and in the assay on SUNE6-10B (setting [7]) was “suppressed the colony formation” throughout. The “expression level of active β-catenin” value in assay [4] is on record as “decreased”. The “STD signals (binding to FZD10)” value in assay [1] is “STD signals corresponding to H2 and H3”. For the same compound, the “expression of phosphorylated LRP6” value with phosphorylated LRP6 [2] was “decreased”. Also, the “expression of active β-catenin (non-phosphorylated β-catenin)” value in assay [3] is on record as “decreased”.
For `COc1cc2nc(N3CCN(C(=O)c4ccco4)CC3)nc(N)c2cc1OC` [Prazosin], the “50% inhibition cutoff at 100 µM” value in the assay on NPC cells is recorded as “met the 50% inhibition cutoff at 100 µM”. In addition, in the assay with SUNE5-8F (8 µM), the colony formation result is reported as “inhibited colony formation”. In addition, the “expression level of active β-catenin” value in assay [4] is listed as “decreased”. Also, the “STD signals (binding to FZD10)” value in assay [1] was “STD signals from H2, H3,4, and H5,6”. The “expression of phosphorylated LRP6” value in the assay with phosphorylated LRP6 [2] was “decreased”. In assay [3], the “expression of active β-catenin (non-phosphorylated β-catenin)” value is on record as “decreased”.
Consider `Cc1cc(/C=C/C#N)cc(C)c1Nc1ccnc(Nc2ccc(C#N)cc2)n1` [Rilpivirine], for which the “expression of phosphorylated LRP6” value in the assay on phosphorylated LRP6 [5] was “reduced”; with phosphorylated LRP6 [2], “decreased”. In addition, the “50% inhibition cutoff at 100 µM” value in the assay with NPC cells was “met the 50% inhibition cutoff at 100 µM”. For the same compound, the colony formation entry in the assay on SUNE5-8F (setting [6]) is recorded as “no impact”; in the assay with SUNE5-8F (setting [7]) it was “reduced the colony formation ability”; with SUNE6-10B (setting [7]), “reduced the colony formation ability”. Also, in assay [4], the “expression level of active β-catenin” value was “decreased”. The “STD signals (binding to FZD10)” value in assay [1] is recorded as “STD signals from H2”. The “expression of active β-catenin (non-phosphorylated β-catenin)” value in assay [3] is listed as “decreased”.
